Measurements as given in ChEMBL document CHEMBL1124544, “Structure-activity relationship of antiestrogens: a study using triarylbutenone, benzofuran, and triarylfuran analogues as models for triarylethylenes and triarylpropenones” (1989).
Calls of active or inactive are those of the source. The calls are words filed in the database; no cut-off is given here.

Key:
[1] = system: Rattus norvegicus; assay: Inhibition of E2 effects in rats by 0.1 mg s.c.; format: functional
Procedure, shortened: (§1)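 Immature female Sprague-Dawley rats (21–23 days), groups of seven to nine, given test compound suspended in 0.2 mL propylene glycol–saline (1:1 v/v) s.c. daily for 3 consecutive days, plus 1 μg E₂ per animal at a separate site. Controls got E₂ plus vehicle. Uterine wet weight taken at autopsy 24 h after the last injection. Inhibition computed as (E − C₁)(100)/(E − V).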

[2] = biological target: T1, Estrogen receptor (Rattus norvegicus) (UniProt P06211+Q62986); assay: Relative binding against estrogen receptor of rat uterine cytosol by [2-4-3H] estradiol.; format: protein assay
Procedure, shortened: (§2)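 Uterine cytosol (1 uterine equiv/mL) from immature rats primed s.c. with 1 μg E₂ for 3 days, incubated 18 h at 4 °C with [³H]E₂ (5 × 10⁻⁹ M) and test compound (10⁻⁴–10⁻⁹ M) in triplicate. Medium was Tris-HCl/EDTA/azide buffer, pH 7.4, with 7% DMF. Free ligand removed with charcoal-dextran for 20 min before scintillation counting. Results expressed relative to E₂ = 100, mean ± SD of ≥3 determinations.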

[3] = system: Rattus norvegicus; assay: Estrogenicity in rats following 3 x 0.1 mg s.c. over 72h.; format: functional
Procedure, shortened: (§3)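 Immature Sprague-Dawley female rats, 21–23 days old, seven to nine per group, injected s.c. on 3 consecutive days with test compound suspended in 0.2 mL propylene glycol–saline (1:1 v/v). Vehicle-only controls. Autopsy 24 h after the final dose, uterine wet weight recorded. Agonist activity computed as (C₀ − V)(100)/(E − V), with E the E₂-alone mean.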

[4] = system: Rattus norvegicus; assay: Anti-uterotrophic effects in rats following 3 x 0.1 mg s.c. over 72h.; format: functional; procedure, shortened: as §1
[5] = system: Rattus norvegicus; assay: Uterotrophic effects in rats following 3 x 0.1 mg s.c. over 72h.; format: functional, Uterus; procedure, shortened: as §3
[6] = system: Rattus norvegicus; assay: Estrogenicity in rats following 3 x 1 mg s.c. over 72h.; format: functional; procedure, shortened: as §3
[7] = system: Rattus norvegicus; assay: Uterotrophic effects in rats following 3 x 1 mg s.c. over 72h.; format: functional, Uterus; procedure, shortened: as §3
[8] = system: Rattus norvegicus; assay: Inhibition of E2 effects in rats by 1 mg s.c.; format: functional; procedure, shortened: as §1
[9] = system: Rattus norvegicus; assay: Anti-uterotrophic effects in rats following 3 x 1 mg s.c. over 72h.; format: functional; procedure, shortened: as §1
[10] = biological target: T1, Estrogen receptor (Rattus norvegicus); assay: Relative binding affinity against estrogen receptor of rat uterine cytosol by [2-4-3H] estradiol; No detectable affinity at 100 uM.; procedure, shortened: as §2

| Structure (SMILES) | RBA [2] [%] | RBA [10] | Inhibition [1] [%] | Estrogenic effect [3] [%] | Uterine weight [4] [mg] | Uterine weight [5] [mg] | Estrogenic effect [6] [%] | Uterine weight [7] [mg] | Inhibition [8] [%] | Uterine weight [9] [mg] |
| --- | --- | --- | --- | --- | --- | --- | --- | --- | --- | --- |
| COc1ccc2c(-c3ccc(OCCN4CCCC4)cc3)c(-c3ccccc3)oc2c1 | 0.01 |  |  |  |  |  | 57 | 35.4 | 0 | 61.4 |
| Cl.O=C(c1ccccc1)c1c(-c2ccc(OCCN3CCCC3)cc2)oc2ccccc12 | 0.3 |  |  |  |  |  | 38 | 27.7 | 58 | 29.6 |
| C/C(=C(/C(=O)c1ccc(OCCN2CCCC2)cc1)c1ccccc1)c1ccccc1 | 0.008 |  | 26 | 38 | 43.1 | 30.6 |  |  |  |  |
| Oc1ccc(-c2oc3cc(O)ccc3c2-c2ccc(O)cc2)cc1 | 7.8 |  |  |  |  |  | 22 | 21.2 | 30 | 39.6 |
| O=C(c1ccccc1)c1c(-c2ccc(O)cc2)oc2cc(O)ccc12 | 0.72 |  |  |  |  |  | 35 | 26.6 | 0 | 43.2 |
| C/C(=C(\C(=O)c1ccc(OCCN2CCCC2)cc1)c1ccccc1)c1ccccc1 | 0.24 |  | 16 | 0 | 46.6 | 18 |  |  |  |  |
| O=C(c1ccc(OCCN2CCCC2)cc1)c1c(-c2ccccc2)oc2ccccc12 | 0.01 |  |  |  |  |  | 0 | 16.7 | 0 | 56.1 |
| C/C(=C(\C(=O)c1ccc(O)cc1)c1ccccc1)c1ccccc1 | 0.54 |  | 14 | 0 | 47.3 | 19.8 |  |  |  |  |
| O=C(c1ccc(O)cc1)c1oc2cc(O)ccc2c1-c1ccc(O)cc1 | 2.7 |  |  |  |  |  | 31 | 26.3 | 23 | 48.3 |
| C/C(=C(/C(=O)c1ccc(O)cc1)c1ccccc1)c1ccccc1 | 3.6 |  | 21 | 83 | 44.7 | 46.4 |  |  |  |  |
| O=C(c1ccc(O)cc1)c1c(-c2ccc(O)cc2)oc2ccccc12 | 1.7 |  |  |  |  |  | 0 | 13.1 | 0 | 59.3 |

Now from value to molecule, other results behind:

| RBA [2] [%] | RBA [10] | Structure (SMILES) | Inhibition [1] [%] | Estrogenic effect [3] [%] | Uterine weight [4] [mg] | Uterine weight [5] [mg] | Estrogenic effect [6] [%] | Uterine weight [7] [mg] | Inhibition [8] [%] | Uterine weight [9] [mg] |
| --- | --- | --- | --- | --- | --- | --- | --- | --- | --- | --- |
| 1.8 |  | O=C(/C(=C/c1ccccc1)c1ccccc1)c1ccc(O)cc1 | 0 | 68 | 78.1 | 49.4 |  |  |  |  |
| 0.12 |  | O=C(c1ccccc1)c1c(-c2ccc(O)cc2)oc2ccccc12 |  |  |  |  | 0 | 13.7 | 0 | 47.4 |
| 4.5 |  | Oc1ccc(-c2c(-c3ccccc3)coc2-c2ccccc2)cc1 | 0 | 0 | 42.8 | 16.7 |  |  |  |  |
| 3 |  | Oc1ccc(-c2coc(-c3ccccc3)c2-c2ccccc2)cc1 | 0 | 100 | 57.6 | 48.9 |  |  |  |  |
| 1.6 |  | Oc1ccc(-c2c(-c3ccccc3)oc3cc(O)ccc23)cc1 |  |  |  |  | 0 | 14.6 | 0 | 46.5 |
| 2.1 |  | O=C(c1ccc(O)cc1)c1c(-c2ccccc2)oc2cc(O)ccc12 |  |  |  |  | 25 | 22.4 | 37 | 38 |
| 0.01 |  | COc1ccc(-c2c(-c3ccccc3)oc3cc(O)ccc23)cc1 |  |  |  |  |  |  |  |  |
|  | inactive | c1ccc(-c2occ(-c3ccc(OCCN4CCCC4)cc3)c2-c2ccccc2)cc1 | 0 | 61 | 52.1 | 35.6 |  |  |  |  |
| 0.01 |  | COc1ccc2c(-c3ccc(O)cc3)c(-c3ccccc3)oc2c1 |  |  |  |  |  |  |  |  |
| 0.06 |  | O=C(/C(=C\c1ccccc1)c1ccccc1)c1ccc(O)cc1 | 0 | 33 | 70.4 | 22.2 |  |  |  |  |
| 0.84 |  | c1ccc(-c2coc(-c3ccccc3)c2-c2ccc(OCCN3CCCC3)cc2)cc1 | 0 | 31 | 53.9 | 26.4 |  |  |  |  |
| 5.3 |  | O=C(c1ccc(O)cc1)c1c(-c2ccccc2)oc2ccccc12 |  |  |  |  | 10 | 16.3 | 0 | 50.7 |
